Bridge positions count the residues as written; N and C are the ends. Square brackets hold non-standard residues; d marks the D form. Peptide text beside a SMILES is read from it. * marks the point of attachment. Ala(2-furyl) = N[C@@H](Cc1ccco1)C(=O)O; Ala(cPent) = N[C@@H](CC1CCCC1)C(=O)O; Orn(iPr) = CC(C)NCCC[C@H](N)C(=O)O; 2Thi = N[C@@H](Cc1cccs1)C(=O)O; 3Thi = N[C@@H](Cc1ccsc1)C(=O)O; Cha = N[C@@H](CC1CCCCC1)C(=O)O; Orn = NCCC[C@H](N)C(=O)O; Dab = NCC[C@H](N)C(=O)O; Dap = NC[C@H](N)C(=O)O; N(Me)OMe = CON(C)*; NHCH2CH2OH = OCCN*; NHOH = ON*
Tests used:
Vasopressin V2 receptor = Vasopressin V2 receptor (Homo sapiens, UniProt P30518); experiment: Agonist activity at recombinant human vasopressin V2 receptor expressed in HEK293 cells by luciferase reporter gene assay; assay type: functional, cell-based
Homo sapiens [1] = species on record: Homo sapiens; experiment: Selectivity ratio of EC50 for human vasopressin V1b receptor to EC50 for human vasopressin V1a receptor
[2] = target: Vasopressin V1a/V2 (Homo sapiens) (UniProt P30518+P37288); experiment: Selectivity ratio of EC50 for human vasopressin V2 receptor to EC50 for human vasopressin V1a receptor
Vasopressin V1b receptor = target: T1, Vasopressin V1b receptor (Homo sapiens, UniProt P47901); experiment: Agonist activity at recombinant human vasopressin V1b receptor expressed in Flp-In-293 cells by luciferase reporter gene assay; assay type: functional, cell-based; conditions: read-out: EC50
T1 sequence (P47901 whole entry): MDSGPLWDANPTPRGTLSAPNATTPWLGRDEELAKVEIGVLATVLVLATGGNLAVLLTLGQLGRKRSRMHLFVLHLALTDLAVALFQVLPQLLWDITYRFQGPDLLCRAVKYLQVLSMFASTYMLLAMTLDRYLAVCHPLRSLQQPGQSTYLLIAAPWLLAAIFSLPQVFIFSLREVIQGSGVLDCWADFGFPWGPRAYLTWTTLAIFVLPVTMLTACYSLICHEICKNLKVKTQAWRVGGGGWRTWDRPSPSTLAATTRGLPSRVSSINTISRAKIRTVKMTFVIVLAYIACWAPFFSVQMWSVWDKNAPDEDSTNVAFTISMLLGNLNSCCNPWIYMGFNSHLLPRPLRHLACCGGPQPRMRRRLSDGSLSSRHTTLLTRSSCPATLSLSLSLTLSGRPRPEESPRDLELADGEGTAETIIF
Method in brief: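 Reporter gene assays in HEK293 cells transiently cotransfected with V1a (human or rat) or human V2 receptor vector plus NFAT-luciferase (V1a) or CRE-luciferase (V2) reporter; V1b in Flp-In-293 stably expressing receptor, OT in CHO-K1 stably expressing receptor, both transiently transfected with NFAT-luciferase. Two days post-transfection, peptides added for 5 h at 37 °C, lysis with luciferin, luminescence read.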

Homo sapiens [3] = species on record: Homo sapiens; experiment: Selectivity ratio of EC50 for human oxytocin receptor to EC50 for human vasopressin V1a receptor
Oxytocin receptor = target: T2, Oxytocin receptor (Homo sapiens, UniProt P30559); experiment: Agonist activity at human OT receptor expressed in CHO-K1 cells by luciferase reporter gene assay; assay type: functional, cell-based
T2 sequence (P30559 whole entry): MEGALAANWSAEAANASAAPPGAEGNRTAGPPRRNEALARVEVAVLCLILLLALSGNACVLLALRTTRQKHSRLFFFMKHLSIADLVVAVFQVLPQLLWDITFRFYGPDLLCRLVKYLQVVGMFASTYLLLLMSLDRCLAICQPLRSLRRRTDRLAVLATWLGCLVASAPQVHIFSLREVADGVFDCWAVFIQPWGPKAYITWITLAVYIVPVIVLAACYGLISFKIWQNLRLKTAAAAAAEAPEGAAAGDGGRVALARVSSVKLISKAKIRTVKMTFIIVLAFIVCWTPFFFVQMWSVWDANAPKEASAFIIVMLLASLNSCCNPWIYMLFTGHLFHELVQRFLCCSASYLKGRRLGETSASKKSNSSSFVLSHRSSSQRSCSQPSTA

Vasopressin V1a receptor = Vasopressin V1a receptor (Homo sapiens, UniProt P37288); experiment: Agonist activity at recombinant human vasopressin V1a receptor expressed in HEK293 cells by luciferase reporter gene assay; assay type: functional, cell-based; conditions: read-out: EC50
Vasopressin V1a receptor, sequence (P37288 whole entry): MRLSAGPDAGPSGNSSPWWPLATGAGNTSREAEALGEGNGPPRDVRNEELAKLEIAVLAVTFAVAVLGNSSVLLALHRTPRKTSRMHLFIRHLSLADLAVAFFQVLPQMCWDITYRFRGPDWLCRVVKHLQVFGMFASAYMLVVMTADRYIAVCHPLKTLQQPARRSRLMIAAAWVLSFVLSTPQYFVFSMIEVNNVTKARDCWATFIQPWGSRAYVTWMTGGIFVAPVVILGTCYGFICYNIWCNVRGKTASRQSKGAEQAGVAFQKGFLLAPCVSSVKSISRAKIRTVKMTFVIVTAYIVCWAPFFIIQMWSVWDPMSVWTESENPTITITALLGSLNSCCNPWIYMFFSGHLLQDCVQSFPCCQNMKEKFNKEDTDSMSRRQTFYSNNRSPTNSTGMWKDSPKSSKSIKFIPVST

Vasopressin V1a/V2 (Homo sapiens), sequence (P30518 whole entry, looked up): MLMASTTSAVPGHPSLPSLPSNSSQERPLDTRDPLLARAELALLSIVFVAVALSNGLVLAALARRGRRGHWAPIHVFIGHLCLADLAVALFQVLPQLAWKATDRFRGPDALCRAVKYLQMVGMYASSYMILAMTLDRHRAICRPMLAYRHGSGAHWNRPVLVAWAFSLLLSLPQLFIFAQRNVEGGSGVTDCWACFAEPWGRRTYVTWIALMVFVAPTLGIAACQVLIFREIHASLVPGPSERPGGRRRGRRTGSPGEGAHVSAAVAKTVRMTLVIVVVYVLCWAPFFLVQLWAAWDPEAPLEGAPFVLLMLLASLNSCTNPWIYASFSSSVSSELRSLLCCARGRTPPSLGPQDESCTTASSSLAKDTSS
Vasopressin V1a/V2 (Homo sapiens), sequence (P37288 whole entry, looked up): as the sequence (P37288 whole entry) above
Vasopressin V2 receptor, sequence (P30518 whole entry): as the sequence (P30518 whole entry, looked up) above

| Structure (SMILES) | EC50 (Vasopressin V2 receptor; hek293, read-out: EC50) | EC50 (Vasopressin V2 receptor; read-out: pEC50 (converted)) | Ratio EC50 (Homo sapiens [1]) | Ratio EC50 [2] | EC50 (Vasopressin V1b receptor) | Ratio EC50 (Homo sapiens [3]) | EC50 (Oxytocin receptor; cho-k1, read-out: EC50) | EC50 (Oxytocin receptor; read-out: pEC50 (converted)) | EC50 (Vasopressin V1a receptor) | EC50 (Vasopressin V2 receptor; read-out: EC50) | EC50 (Oxytocin receptor; read-out: EC50) |
| --- | --- | --- | --- | --- | --- | --- | --- | --- | --- | --- | --- |
| CC[C@H](C)[C@@H]1NC(=O)[C@H](Cc2ccccc2)NC(=O)[C@@H](N)CSSC[C@@H](C(=O)N2CCC[C@H]2C(=O)N[C@@H](CCCN)C(=O)NCC(N)=O)NC(=O)[C@H](CC(N)=O)NC(=O)[C@H](CC(=O)NCCO)NC1=O (H-CFID(NHCH2CH2OH)NCP[Orn]G-NH2; disulfide 1-6) | > 10000 nM | > 10000 nM | 3.2 | > 1200 | 26 nM | > 1200 | > 10000 nM | > 10000 nM | 8 nM |  |  |
| CC[C@H](C)[C@@H]1NC(=O)[C@H](Cc2ccccc2)NC(=O)[C@@H](N)CSSC[C@@H](C(=O)N2CCC[C@H]2C(=O)N[C@@H](CCCN)C(=O)NCC(N)=O)NC(=O)[C@H](CC(N)=O)NC(=O)[C@H](CC(=O)NO)NC1=O (H-CFID(NHOH)NCP[Orn]G-NH2; disulfide 1-6) |  |  | 13 | 630 | 56 nM | > 2400 | > 10000 nM | > 10000 nM | 4.1 nM | 2600 nM |  |
| CC[C@H](C)[C@@H]1NC(=O)[C@H](CC2CCCC2)NC(=O)[C@@H](N)CSSC[C@@H](C(=O)N2CCC[C@H]2C(=O)N[C@@H](CCN)C(=O)NCC(N)=O)NC(=O)[C@H](CC(N)=O)NC(=O)[C@H](CC(N)=O)NC1=O (H-C[Ala(cPent)]INNCP[Dab]G-NH2; disulfide 1-6) | > 10000 nM | > 10000 nM | 6.9 | > 900 | 76 nM | > 900 | > 10000 nM | > 10000 nM | 11 nM |  |  |
| CC[C@H](C)[C@@H]1NC(=O)[C@H](Cc2ccccc2)NC(=O)[C@@H](N)CSSC[C@@H](C(=O)N2CCC[C@H]2C(=O)N[C@@H](CCCN)C(=O)NCC(N)=O)NC(=O)[C@H](CC(N)=O)NC(=O)[C@H](CCC(=O)N(C)OC)NC1=O (H-CFIE(N(Me)OMe)NCP[Orn]G-NH2; disulfide 1-6) |  |  | 7.8 | 17 | 540 nM | > 140 | > 10000 nM | > 10000 nM | 69 nM | 1200 nM |  |
| CC[C@H](C)[C@@H]1NC(=O)[C@H](Cc2ccco2)NC(=O)[C@@H](N)CSSC[C@@H](C(=O)N2CCC[C@H]2C(=O)N[C@@H](CCCNC(C)C)C(=O)NCC(N)=O)NC(=O)[C@H](CC(N)=O)NC(=O)[C@H](CC(N)=O)NC1=O (H-C[Ala(2-furyl)]INNCP[Orn(iPr)]G-NH2; disulfide 1-6) | > 10000 nM | > 10000 nM | 120 | > 660 | 1800 nM | 64 |  |  | 15 nM |  | 970 nM |
| CC[C@H](C)[C@@H]1NC(=O)[C@H](Cc2ccsc2)NC(=O)[C@@H](N)CSSC[C@@H](C(=O)N2CCC[C@H]2C(=O)N[C@@H](CCN)C(=O)NCC(N)=O)NC(=O)[C@H](CC(N)=O)NC(=O)[C@H](CC(N)=O)NC1=O (H-C[3Thi]INNCP[Dab]G-NH2; disulfide 1-6) | > 10000 nM | > 10000 nM | 51 | > 1300 | 380 nM | > 1300 | > 10000 nM | > 10000 nM | 7.4 nM |  |  |
| CC[C@H](C)[C@@H]1NC(=O)[C@H](Cc2cccs2)NC(=O)[C@@H](N)CSSC[C@@H](C(=O)N2CCC[C@H]2C(=O)N[C@@H](CCN)C(=O)NCC(N)=O)NC(=O)[C@H](CC(N)=O)NC(=O)[C@H](CC(N)=O)NC1=O (H-C[2Thi]INNCP[Dab]G-NH2; disulfide 1-6) | > 10000 nM | > 10000 nM | 42 | > 830 | 510 nM | > 830 | > 10000 nM | > 10000 nM | 12 nM |  |  |
| CC[C@H](C)[C@@H]1NC(=O)[C@H](Cc2ccsc2)NC(=O)[C@@H](N)CSSC[C@@H](C(=O)N2CCC[C@H]2C(=O)N[C@@H](CCCN)C(=O)NCC(N)=O)NC(=O)[C@H](CC(N)=O)NC(=O)[C@H](CC(N)=O)NC1=O (H-C[3Thi]INNCP[Orn]G-NH2; disulfide 1-6) | > 10000 nM | > 10000 nM | 47 | > 1300 | 350 nM | > 1300 | > 10000 nM | > 10000 nM | 7.3 nM |  |  |
| NCCC[C@H](NC(=O)[C@@H]1CCCN1C(=O)[C@@H]1CSSC[C@H](N)C(=O)N[C@@H](Cc2ccccc2)C(=O)N[C@@H](Cc2ccccc2)C(=O)N[C@@H](CCC(N)=O)C(=O)N[C@@H](CC(N)=O)C(=O)N1)C(=O)NCC(N)=O (H-CFFQNCP[Orn]G-NH2; disulfide 1-6) |  |  | 100 | 65 | 15 nM | > 71000 | > 10000 nM | > 10000 nM | 0.14 nM | 9.2 nM |  |
| CC[C@H](C)[C@@H]1NC(=O)[C@H](CC2CCCCC2)NC(=O)[C@@H](N)CSSC[C@@H](C(=O)N2CCC[C@H]2C(=O)N[C@@H](CCCN)C(=O)NCC(N)=O)NC(=O)[C@H](CC(N)=O)NC(=O)[C@H](CC(N)=O)NC1=O (H-C[Cha]INNCP[Orn]G-NH2; disulfide 1-6) | > 10000 nM | > 10000 nM | 43 | > 3100 | 140 nM | > 3100 | > 10000 nM | > 10000 nM | 3.2 nM |  |  |
| CCNC(=O)C[C@@H]1NC(=O)[C@H]([C@@H](C)CC)NC(=O)[C@H](Cc2ccccc2)NC(=O)[C@@H](N)CSSC[C@@H](C(=O)N2CCC[C@H]2C(=O)N[C@@H](CCCN)C(=O)NCC(N)=O)NC(=O)[C@H](CC(N)=O)NC1=O (H-CFID(NHEt)NCP[Orn]G-NH2; disulfide 1-6) | > 10000 nM | > 10000 nM | 5.2 | > 1700 | 30 nM | > 1700 | > 10000 nM | > 10000 nM | 5.7 nM |  |  |
| CC[C@H](C)[C@@H]1NC(=O)[C@H](Cc2ccco2)NC(=O)[C@@H](N)CSSC[C@@H](C(=O)N2CCC[C@H]2C(=O)N[C@@H](CCN)C(=O)NCC(N)=O)NC(=O)[C@H](CC(N)=O)NC(=O)[C@H](CCC(N)=O)NC1=O (H-C[Ala(2-furyl)]IQNCP[Dab]G-NH2; disulfide 1-6) |  |  | 95 | 150 | 210 nM | 47 |  |  | 2.2 nM | 330 nM | 105 nM |
| CC[C@H](C)[C@@H]1NC(=O)[C@H](Cc2ccccc2)NC(=O)[C@@H](N)CSSC[C@@H](C(=O)N2CCC[C@H]2C(=O)N[C@@H](CN)C(=O)NCC(N)=O)NC(=O)[C@H](CC(N)=O)NC(=O)[C@H](CCC(N)=O)NC1=O (H-CFIQNCP[Dap]G-NH2; disulfide 1-6) |  |  | 7 | 24 | 210 nM | > 330 | > 10000 nM | > 10000 nM | 30 nM | 720 nM |  |
| CC[C@H](C)[C@@H]1NC(=O)[C@H](Cc2cccs2)NC(=O)[C@@H](N)CSSC[C@@H](C(=O)N2CCC[C@H]2C(=O)N[C@@H](CCCN)C(=O)NCC(N)=O)NC(=O)[C@H](CC(N)=O)NC(=O)[C@H](CC(N)=O)NC1=O (H-C[2Thi]INNCP[Orn]G-NH2; disulfide 1-6) | > 10000 nM | > 10000 nM | 14 | > 660 | 220 nM | > 660 | > 10000 nM | > 10000 nM | 15 nM |  |  |
| CC[C@H](C)[C@@H]1NC(=O)[C@H](Cc2ccccc2)NC(=O)[C@@H](N)CSSC[C@@H](C(=O)N2CCC[C@H]2C(=O)N[C@@H](CCCN)C(=O)NCC(N)=O)NC(=O)[C@H](CC(N)=O)NC(=O)[C@H](CCC(=O)NC)NC1=O (H-CFIE(NHMe)NCP[Orn]G-NH2; disulfide 1-6) |  |  | 9.8 | 35 | 59 nM | > 1600 |  | 174 nM | 6 nM | 210 nM | > 10000 nM |

Source: ChEMBL document CHEMBL1817572, “New, potent, selective, and short-acting peptidic V1a receptor agonists” (J Med Chem, 2011)
